Laboratory results as given in paper PMC9989852 (Food and chemical toxicology : an international journal …, 2022).
Several values for one entry are separate records, joined by “and”; a condition that tells them apart may be missing. Identical values can stand only once.

Columns and labels:
ear pinna [1] = assay: Skin; format: in vivo, B6C3F1 mice; conditions: dermal, 28 days
How it was run: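 Female B6C3F1 mice (5/group) received 25 μl/ear daily to the dorsal ears in acetone. About 24 h after the last dose, tissues went into RPMI: both auricular dLNs, half spleen and one ear pinna. Single-cell suspensions were acquired on an LSR II, with populations gated per supplemental strategy and FMO gating controls. Results are mean ± SE, n=5, by one-way ANOVA.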

ear pinna [2] = assay: Ear; format: in vivo, B6C3F1 mice; conditions: dermal, 28 days, mice affected of 5
How it was run: (§1)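 Female B6C3F1 mice (5/group) received 25 μl/ear on the dorsal ear surfaces daily, with acetone as vehicle. Tissues were formalin-fixed about 24 h after the last dose: liver remainder, half spleen, right kidney and half ear pinna. Sections were paraffin-embedded, cut at 5 μm and stained with H&E. A veterinary pathologist read them per STP guideline and graded 1 (minimal) to 5 (severe) by extent.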

kidney, spleen = assay: Kidney and spleen histopathology after 28-day dermal exposure; format: in vivo, B6C3F1 mice; conditions: 1.25–5%, 28 days, data not shown
How it was run: as §1

[3] = PFAS concentration in serum; format: in vivo, B6C3F1 mice; conditions: 5%, dermal, 28 days
How it was run: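 Serum came by cardiac puncture about 24 h after the final daily ear dose (25 μl/ear, acetone vehicle; female B6C3F1 mice). Samples underwent solid-phase extraction and LC/MS/MS. Short-chain analytes were quantified as linear isomer only; the legacy comparator was quantified as linear plus branched. Data are mean ± SE of 4–5 mice, one-way ANOVA with Dunnett's vs vehicle.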

B6C3F1 mice = assay: Serum chemistries after 28-day dermal exposure; format: in vivo; conditions: 28 days
How it was run: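 Female B6C3F1 mice received daily dorsal ear application (25 μl/ear, acetone vehicle). About 24 h after the last dose, blood was taken by cardiac puncture. Serum was separated by centrifugation and stored at −20 °C. ALKP, BUN, glucose and cholesterol were read on a Catalyst DX analyzer. Data are mean ± SE of 4–5 mice, ANOVA with Dunnett's; ALKP was also tested by linear regression (p < 0.05).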

O=C(O)C(F)(F)C(F)(F)C(F)(F)C(F)(F)F [PFPeA, perfluoropentanoic acid]
Ear CD4^+ cell number (ear pinna [1]; 1.25%): 2.55 ± 0.41 × 10^3 | Ear CD4^+ frequency (ear pinna [1]; 1.25%): 2.93 ± 0.23 % | Ear CD8^+ cell number (ear pinna [1]; 1.25%): 1.38 ± 0.17 × 10^2 | Ear CD8^+ frequency (ear pinna [1]; 1.25%): 0.16 ± 0.02% | Ear CD45^+ cell number (ear pinna [1]; 1.25%): 8.61 ± 1.11 × 10^4 | Ear CD45^+ frequency (ear pinna [1]; 1.25%): 8.16 ± 0.67% | Ear CD lib- F4/80+ DCs cell number (ear pinna [1]; 1.25%): 17.60 ± 3.16 × 10^2 | Ear CDllb + F4/80+ DCs cell number (ear pinna [1]; 1.25%): 26.50 ± 4.08 × 10^2 | Ear CDllb- F4/80+ DCs frequency (ear pinna [1]; 1.25%): 2.10 ± 0.37% | Ear CDllb- F4/80-DCs cell number (ear pinna [1]; 1.25%): 2.15 ± 0.38 × 10^3 | Ear Dendritic Cells cell number (ear pinna [1]; 1.25%): 6.78 ± 0.97 × 10^3 | Ear Dendritic Cells frequency (ear pinna [1]; 1.25%): 7.83 ± 0.37% | Ear Eosinophils cell number (ear pinna [1]; 1.25%): 2.72 ± 0.51 × 10^3 | Ear Eosinophils frequency (ear pinna [1]; 1.25%): 3.13 ± 0.31% | Ear NK cell number (ear pinna [1]; 1.25%): 5.64 ± 0.85 × 10^2 | Ear NK frequency (ear pinna [1]; 1.25%): 0.66 ± 0.06% | Ear Neutrophils cell number (ear pinna [1]; 1.25%): 2.28 ± 0.53 × 10^2 | Ear Neutrophils frequency (ear pinna [1]; 1.25%): 0.27 ± 0.06% | Ear Total Cellularity (ear pinna [1]; 1.25%): 1.05 ± 0.10 × 10^6 | Ear CD4^+ cell number (ear pinna [1]; 2.5%): 4.65 ± 0.67 × 10^3 | Ear CD45^+ cell number (ear pinna [1]; 2.5%): 10.30 ± 1.26 × 10^4 | Ear CD45^+ frequency (ear pinna [1]; 2.5%): 11.46 ± 1.03 % | Ear CD lib- F4/80+ DCs cell number (ear pinna [1]; 2.5%): 17.80 ± 3.48 × 10^2 | Ear CDllb + F4/80+ DCs frequency (ear pinna [1]; 2.5%): 4.22 ± 0.51 % | Ear CDllb- F4/80+ DCs frequency (ear pinna [1]; 2.5%): 1.73 ± 0.22% | Ear CDllb- F4/80-DCs cell number (ear pinna [1]; 2.5%): 2.79 ± 0.54 × 10^3 | Ear Dendritic Cells cell number (ear pinna [1]; 2.5%): 9.44 ± 2.00 × 10^3 | Ear NK cell number (ear pinna [1]; 2.5%): 5.86 ± 0.63 × 10^2 | Ear NK frequency (ear pinna [1]; 2.5%): 0.57 ± 0.01% | Ear Neutrophils cell number (ear pinna [1]; 2.5%): 3.16 ± 0.37 × 10^2 | Ear Neutrophils frequency (ear pinna [1]; 2.5%): 0.32 ± 0.05% | Ear Total Cellularity (ear pinna [1]; 2.5%): 0.88 ± 0.04 × 10^6 | Ear CD4^+ cell number (ear pinna [1]; 5%): 10.80 ± 1.17 × 10^3 | Ear CD4^+ frequency (ear pinna [1]; 5%): 5.64 ± 0.27 % | Ear CD8^+ cell number (ear pinna [1]; 5%): 8.33 ± 1.57 × 10^2 | Ear CD8^+ frequency (ear pinna [1]; 5%): 0.42 ± 0.04 % | Ear CD45^+ cell number (ear pinna [1]; 5%): 19.40 ± 2.55 × 10^4 | Ear CD45^+ frequency (ear pinna [1]; 5%): 13.60 ± 0.97 % | Ear CD lib- F4/80+ DCs cell number (ear pinna [1]; 5%): 45.60 ± 8.63 × 10^2 | Ear CDllb + F4/80+ DCs cell number (ear pinna [1]; 5%): 86.70 ± 10.20 × 10^2 | Ear CDllb + F4/80+ DCs frequency (ear pinna [1]; 5%): 4.51 ± 0.18 % | Ear CDllb- F4/80+ DCs frequency (ear pinna [1]; 5%): 2.36 ± 0.35% | Ear CDllb- F4/80-DCs cell number (ear pinna [1]; 5%): 6.19 ± 0.94 × 10^3 | Ear CDllb- F4/80-DCs frequency (ear pinna [1]; 5%): 3.16 ± 0.10 % | Ear Dendritic Cells cell number (ear pinna [1]; 5%): 20.20 ± 2.65 × 10^3 | Ear Dendritic Cells frequency (ear pinna [1]; 5%): 10.42 ± 0.36 % | Ear Eosinophils cell number (ear pinna [1]; 5%): 13.50 ± 2.05 × 10^3 | Ear Eosinophils frequency (ear pinna [1]; 5%): 7.35 ± 1.24 % | Ear NK cell number (ear pinna [1]; 5%): 16.10 ± 4.27 × 10^2 | Ear NK frequency (ear pinna [1]; 5%): 0.80 ± 0.12% | Ear Neutrophils cell number (ear pinna [1]; 5%): 21.60 ± 8.98 × 10^2 | Ear Neutrophils frequency (ear pinna [1]; 5%): 0.97 ± 0.31 % | Ear Total Cellularity (ear pinna [1]; 5%): 1.41 ± 0.11 × 10^6 | Ear: Degeneration/regeneration, cartilage, focal, Mild (incidence) (ear pinna [2]; 1.25%): 0 | Ear: Fibrosis, dermis, focal, Minimal (incidence) (ear pinna [2]; 1.25%): 0 | Ear: Hyperkeratosis, epidermis, focal, Mild (incidence) (ear pinna [2]; 1.25%): 0 | Ear: Hyperkeratosis, epidermis, focal, Minimal (incidence) (ear pinna [2]; 1.25%): 0 | Ear: Hyperplasia, epidermis, focal, Mild (incidence) (ear pinna [2]; 1.25%): 0 | Ear: Hyperplasia, epidermis, focal, Minimal (incidence) (ear pinna [2]; 1.25%): 0 | Ear: Inflammation, mixed cell, dermis, Minimal (incidence) (ear pinna [2]; 1.25%): 0 | Ear: Inflammation, mononuclear cell, dermis, Minimal (incidence) (ear pinna [2]; 1.25%): 0 | Ear: Necrosis, epidermis, multifocal, Minimal (incidence) (ear pinna [2]; 1.25%): 0 | Ear: Degeneration/regeneration, cartilage, focal, Mild (incidence) (ear pinna [2]; 2.5%): 0 | Ear: Fibrosis, dermis, focal, Minimal (incidence) (ear pinna [2]; 2.5%): 0 | Ear: Hyperkeratosis, epidermis, focal, Mild (incidence) (ear pinna [2]; 2.5%): 0 | Ear: Hyperkeratosis, epidermis, focal, Minimal (incidence) (ear pinna [2]; 2.5%): 0 | Ear: Hyperplasia, epidermis, focal, Mild (incidence) (ear pinna [2]; 2.5%): 0 | Ear: Hyperplasia, epidermis, focal, Minimal (incidence) (ear pinna [2]; 2.5%): 4/5 and 4 | Ear: Inflammation, mixed cell, dermis, Minimal (incidence) (ear pinna [2]; 2.5%): 2/5 and 2 | Ear: Inflammation, mononuclear cell, dermis, Minimal (incidence) (ear pinna [2]; 2.5%): 0 | Ear: Necrosis, epidermis, multifocal, Minimal (incidence) (ear pinna [2]; 2.5%): 0 | Ear: Degeneration/regeneration, cartilage, focal, Mild (incidence) (ear pinna [2]; 5%): 0 | Ear: Fibrosis, dermis, focal, Minimal (incidence) (ear pinna [2]; 5%): 4/5 and 4 | Ear: Hyperkeratosis, epidermis, focal, Mild (incidence) (ear pinna [2]; 5%): 0 | Ear: Hyperkeratosis, epidermis, focal, Minimal (incidence) (ear pinna [2]; 5%): 2/5 and 2 | Ear: Hyperplasia, epidermis, focal, Mild (incidence) (ear pinna [2]; 5%): 3/5 and 3 | Ear: Hyperplasia, epidermis, focal, Minimal (incidence) (ear pinna [2]; 5%): 2/5 and 2 | Ear: Inflammation, mixed cell, dermis, Minimal (incidence) (ear pinna [2]; 5%): 4/5 and 4 | Ear: Inflammation, mononuclear cell, dermis, Minimal (incidence) (ear pinna [2]; 5%): 0 | Ear: Necrosis, epidermis, multifocal, Minimal (incidence) (ear pinna [2]; 5%): 0 | microscopic observations in the kidney or the spleen (kidney, spleen): No PFPeA, PFHxA, or PFHpA-related microscopic observations | PFAS serum concentration vs vehicle [3]: significant increase | serum cholesterol (B6C3F1 mice; 1.25%): decrease | serum urea nitrogen (BUN), decrease (B6C3F1 mice; 2.5%): 20% | serum glucose, increase compared to vehicle control (B6C3F1 mice; 5%): 30% | serum urea nitrogen (BUN), decrease (B6C3F1 mice; 5%): 22% | serum alanine aminotransferase (ALT) (B6C3F1 mice; any concentration, data not shown): No change
